These compounds were tested against T1, UniProt Q8VF24. Conditions: stereoisomer not certain.
T1 sequence (whole entry): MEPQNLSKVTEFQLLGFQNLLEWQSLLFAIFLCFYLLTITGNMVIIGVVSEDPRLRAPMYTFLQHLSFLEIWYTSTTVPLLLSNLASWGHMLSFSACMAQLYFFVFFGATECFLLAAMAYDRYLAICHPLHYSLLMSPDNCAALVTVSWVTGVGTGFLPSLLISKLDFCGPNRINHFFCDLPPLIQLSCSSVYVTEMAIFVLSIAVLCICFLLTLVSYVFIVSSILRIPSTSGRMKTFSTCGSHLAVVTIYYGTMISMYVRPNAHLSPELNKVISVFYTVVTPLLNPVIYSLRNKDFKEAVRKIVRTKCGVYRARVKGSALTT
How it was run: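 Whether a receptor–molecule pair is responsive (active) rests on the original authors' judgment that its measured signal was statistically different from baseline. Pairs without that judgment are non-responsive (inactive). Sources used varied assay methods, commonly transient luciferase assays in mammalian cell lines.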
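Note: active if original authors judged signal statistically different from baseline.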

Row | SMILES | odorant receptor agonist call
1 | CCCCCOC(=O)CCCCC | inactive
2 | CCC(=O)C(=O)CC | inactive
3 | CCCCCCCCCC(=O)[O-].[H+] | inactive
4 | CCCCCCC(=O)[O-].[H+] | inactive
5 | C=CCOC(=O)CCCCCC | inactive
6 | CCCCCCCCCCO | inactive
7 | O=C(c1ccccc1)c1ccccc1 | inactive
8 | CCCCOC=O | inactive
9 | CC(=O)OCC=C(C)C | inactive
10 | CC12CCC(CC1=O)C2(C)C (centres undefined) | active
11 | CCCCCO | inactive
12 | CCCCCCCCS | inactive
13 | CCCCCC=O | inactive
14 | CCC(C(=O)O)c1ccccc1 (centres undefined) | inactive
15 | CCOC(=O)C(C)C | inactive
16 | O=c1ccc2ccccc2o1 | inactive
17 | CCCCCC1=C(C)CCC1=O | inactive
18 | CCCCOC(=O)C(C)OC(=O)CCC (centres undefined) | inactive
19 | CCCCCCOC(C)=O | inactive
